The record followed here is ChEMBL document CHEMBL1131239, “Orally active benzamide antipsychotic agents with affinity for dopamine D2, serotonin 5-HT1A, and adrenergic alpha1 receptors” (J Med Chem, 1998).

Assay [1] relates to Rattus norvegicus. The experiment in a line: compound was tested for antipsychotic activity by conditioned avoidance response(CAR) assay in rats with a pretreatment period of 30 min upon intra peritoneal administration at a concentration of 15 mg/kg. Format: functional. In short, it runs like this: (§1)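 Trained rats (N = 4) were run in 1-h sessions on two consecutive days, with the experimenter blind to drug and dose. Fed rats had food and water until placed in the test chambers. Fasted rats had no food overnight before the experiment.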

The target in assay [2] is T1, 5-hydroxytryptamine receptor 1A (Rattus norvegicus, UniProt P19327).
T1 sequence (P19327 whole entry): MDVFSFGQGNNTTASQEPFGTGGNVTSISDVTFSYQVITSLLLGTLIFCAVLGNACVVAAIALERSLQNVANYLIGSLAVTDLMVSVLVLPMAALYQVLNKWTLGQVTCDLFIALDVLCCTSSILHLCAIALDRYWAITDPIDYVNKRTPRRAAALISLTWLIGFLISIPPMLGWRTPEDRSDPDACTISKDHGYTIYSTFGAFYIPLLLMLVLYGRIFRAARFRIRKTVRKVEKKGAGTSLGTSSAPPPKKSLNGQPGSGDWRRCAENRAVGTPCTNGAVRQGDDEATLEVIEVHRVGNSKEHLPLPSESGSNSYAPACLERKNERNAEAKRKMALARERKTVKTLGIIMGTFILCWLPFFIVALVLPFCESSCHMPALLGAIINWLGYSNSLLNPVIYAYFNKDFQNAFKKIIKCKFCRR
The experiment in a line: Compound was evaluated for its binding affinity against 5-hydroxytryptamine 1A receptor from rat cerebral cortex. Format: tissue-based.

Assay [3] deals with Rattus norvegicus. Nature of the assay: compound was tested for antipsychotic activity by conditioned avoidance response(CAR) assay in rats with a pretreatment period of 30 min upon intra peritoneal administration at a concentration of 5 mg/kg. Format: functional. In short, it runs like this: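 Rat conditioned avoidance test modified from Martin et al. Trained rats (N = 4) were run in 1-h sessions on two consecutive days. Fed animals had food and water until placed in the test chambers. Dosing was ip with 30 min pretreatment, and activity was expressed as percent inhibition at the stated dose.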

The target in assay [4] is T2, Adrenergic receptor alpha-1 (Rattus norvegicus, UniProt P15823+P23944+P43140).
T2 sequence (P15823 whole entry): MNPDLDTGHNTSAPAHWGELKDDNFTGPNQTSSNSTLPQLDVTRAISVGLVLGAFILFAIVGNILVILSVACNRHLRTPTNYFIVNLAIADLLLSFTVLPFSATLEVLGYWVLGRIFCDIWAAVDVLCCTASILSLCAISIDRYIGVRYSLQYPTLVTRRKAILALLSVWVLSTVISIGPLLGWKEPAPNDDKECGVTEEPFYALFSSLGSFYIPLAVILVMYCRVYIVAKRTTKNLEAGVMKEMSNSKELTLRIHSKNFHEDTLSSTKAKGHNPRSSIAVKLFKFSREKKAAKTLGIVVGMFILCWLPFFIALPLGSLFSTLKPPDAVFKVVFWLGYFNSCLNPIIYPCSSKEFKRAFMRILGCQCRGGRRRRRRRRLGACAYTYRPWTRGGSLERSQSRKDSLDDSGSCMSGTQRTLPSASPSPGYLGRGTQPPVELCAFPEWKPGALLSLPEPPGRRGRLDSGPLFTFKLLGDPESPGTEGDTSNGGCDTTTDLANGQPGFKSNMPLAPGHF
T2 sequence (P23944 whole entry): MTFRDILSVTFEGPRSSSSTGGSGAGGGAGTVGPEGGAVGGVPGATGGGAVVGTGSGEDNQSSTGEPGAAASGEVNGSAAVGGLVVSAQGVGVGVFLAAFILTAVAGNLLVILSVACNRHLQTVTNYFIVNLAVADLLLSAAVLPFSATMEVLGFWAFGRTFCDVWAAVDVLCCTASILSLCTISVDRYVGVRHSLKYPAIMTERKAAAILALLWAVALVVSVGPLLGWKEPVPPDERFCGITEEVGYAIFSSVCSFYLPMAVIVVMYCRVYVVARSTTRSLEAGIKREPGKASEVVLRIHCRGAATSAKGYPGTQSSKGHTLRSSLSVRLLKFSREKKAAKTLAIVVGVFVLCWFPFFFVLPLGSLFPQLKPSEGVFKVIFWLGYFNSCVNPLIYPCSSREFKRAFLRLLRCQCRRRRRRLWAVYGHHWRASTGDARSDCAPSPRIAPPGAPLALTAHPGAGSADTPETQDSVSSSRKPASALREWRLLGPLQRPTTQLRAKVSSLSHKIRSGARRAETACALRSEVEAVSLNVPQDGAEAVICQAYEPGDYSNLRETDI
T2 sequence (P43140 whole entry): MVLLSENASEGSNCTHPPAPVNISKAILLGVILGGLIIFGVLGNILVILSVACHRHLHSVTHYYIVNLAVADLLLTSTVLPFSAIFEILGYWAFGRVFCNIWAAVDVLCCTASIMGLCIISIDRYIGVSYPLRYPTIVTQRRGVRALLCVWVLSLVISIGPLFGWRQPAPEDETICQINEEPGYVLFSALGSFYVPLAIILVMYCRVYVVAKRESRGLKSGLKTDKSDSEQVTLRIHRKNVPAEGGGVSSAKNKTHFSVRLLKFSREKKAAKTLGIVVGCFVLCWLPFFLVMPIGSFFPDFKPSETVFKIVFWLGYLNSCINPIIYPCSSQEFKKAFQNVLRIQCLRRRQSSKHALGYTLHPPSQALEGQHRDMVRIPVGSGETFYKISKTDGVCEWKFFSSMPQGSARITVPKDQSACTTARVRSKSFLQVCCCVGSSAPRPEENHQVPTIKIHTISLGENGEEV
Nature of the assay: Binding affinity against Alpha-1 adrenergic receptor from rat cerebral cortex. Format: tissue-based.

In assay [5] the test system is Rattus norvegicus. The experiment in a line: (§2) compound was tested for antipsychotic activity by conditioned avoidance response(CAR) assay in rats with a pretreatment period of 60 min upon peroral administration at a concentration of 20 mg/kg. Format: functional. The conditions noted are these: route oral. In short, it runs like this:
as §1

For assay [6], the system named is Rattus norvegicus. The experiment in a line: compound was tested for antipsychotic activity by conditioned avoidance response(CAR) assay in rats with a pretreatment period of 30 min upon intra peritoneal administration at a concentration of 1 mg/kg. Format: functional. In short, it runs like this: as §1
In assay [7] the test system is Rattus norvegicus. The description is as §2. The following applies: route oral. Format: functional. This is another data set of the same source.
Assay [8] relates to Rattus norvegicus. The experiment in a line: Percent catalepsy in male Spargue-Dawley rat at pretreatment time 240 mins and when administered ip at dose 50 mg/kg. Format: functional. The conditions noted are these: route intraperitoneal. Put shortly:
(§3)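 Catalepsy in rats, groups of five per drug treatment, scored blind to drug and dose. Each session included a saline or vehicle negative control and a haloperidol 2 mg/kg positive control. Deaths during the experiment were recorded in the catalepsy column as number dead out of five.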

The subject of assay [9] is Rattus norvegicus. The experiment in a line: Percent catalepsy in male Spargue-Dawley rat at pretreatment time 60 mins and when administered ip at dose 50 mg/kg. Format: functional. The conditions noted are these: route intraperitoneal. In short, it runs like this: as §3
For assay [10], the system named is Rattus norvegicus. The experiment in a line: compound was tested for antipsychotic activity by conditioned avoidance response(CAR) assay in rats with a pretreatment period of 60 min upon peroral administration. Values in brackets indicates 95% confidence limits for ED50. Format: functional. The following applies: po. Put shortly: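 Rats trained in conditioned avoidance were run in a 1-h session on two consecutive days (N = 4). The read-out was reduction of the conditioned response to a disagreeable stimulus. Oral dosing was 60 min before testing. Fed rats had food and water until placed in the test chambers; fasted rats had no food overnight before the experiment.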

Assay [11] deals with T1, 5-hydroxytryptamine receptor 1A. The experiment in a line: Compound was evaluated for its binding affinity with 5-hydroxytryptamine 1A receptor using membranes prepared from rat cerebral cortex. Format: tissue-based. In short, it runs like this: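 Membranes from male Wistar rat cerebral cortex: homogenized in HEPES-buffered 0.3 M sucrose, P2 pellet incubated 30 min at 25 °C, resuspended in 3 mM phosphate buffer pH 7.5. Labeled with 3 nM [3H]-8-OH-DPAT for 20 min at 25 °C. Nonspecific binding defined with 1 μM serotonin.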

Assay [12] has as its target T2, Adrenergic receptor alpha-1. Nature of the assay: Compound was evaluated for its binding affinity with Alpha-1 adrenergic receptor using membranes prepared from rat cerebral cortex. Format: tissue-based.

Each structure is given as a SMILES string.

The term inhibition in vivo denotes the relative decrease from the control value, in per cent. What is called Ki is a measure of affinity in units of concentration, obtained from inhibition or displacement. On to `CC(C)Oc1ccccc1N1CCN(Cc2cccc(C(=O)N3CCCCC3=O)c2)CC1`, for which, in [1], the inhibition in vivo at 15 mg/kg is -92.4%. In addition, the values for the Ki in assay [2] and in assay [4] were 3.9 nM and 6.4 nM, respectively. Moreover, in [3], the inhibition in vivo at 5 mg/kg is -11.2%.

Take `CC(=O)N(C)C(=O)c1cccc(CN2CCN(c3ccccc3OC(C)C)CC2)c1`: the inhibition in vivo at 20 mg/kg in [5] is -1.6%. In addition, the results for the Ki in assay [2] and in [4] were 3.3 nM and 388 nM, respectively. For the same molecule, the inhibition in vivo at 5 mg/kg in [3] is -94.5%. Moreover, the inhibition in vivo at 1 mg/kg in assay [6] was -9.6%.

Regarding `O=C(c1cccc(CN2CCN(c3cccc(Cl)c3)CC2)c1)N1CCCCC1`, the inhibition in vivo at 20 mg/kg in assay [7] was -27.9%. In addition, the Catalepsy in assay [8] was 33.9%; in [9] it was 21.8%. Besides, the Ki in [2] amounted to 1.2 nM; in assay [4], 11.4 nM. The inhibition in vivo at 5 mg/kg in assay [3] was -36.1%.

For `CC(C)Oc1ccccc1N1CCN(CCc2ccc(C(=O)N3CCCCC3)cc2)CC1`, the inhibition in vivo at 15 mg/kg in [1] is -98.2%. In addition, the Ki in assay [2] was 2.5 nM; in [4] it was 2.1 nM. In addition, the inhibition in vivo at 1 mg/kg in [6] is -1.1%.

By ED50 is commonly meant the dose at which the effect has come halfway, by size or by number of responders. Consider `O=C(CCCN1CCC(O)(c2ccc(Cl)cc2)CC1)c1ccc(F)cc1` [HALOPERIDOL], for which the ED50 in [10] was found to be 0.31 mg/kg.

Regarding `CC(C)Oc1ccccc1N1CCN(C(C)c2cccc(C(=O)N3CCCCC3)c2)CC1` (centres undefined), in assay [1], the inhibition in vivo at 15 mg/kg was -7.1%. The results for the inhibition constant Ki in assay [2] and in [4] were greater than 1000 nM and 87 nM, respectively.

On to `O=C(c1cccc(CN2CCN(c3nsc4ccccc34)CC2)c1)N1CCCCC1`, for which the results for the Ki in assay [11] and in assay [12] were 2.5 nM and 2.7 nM, respectively. In assay [3], the inhibition in vivo at 5 mg/kg is -89.6%. Also, the Catalepsy in [9] is listed as 74%.

In the case of `CC(C)Oc1ccccc1N1CCN(CCCCc2ccc(C(=O)N3CCCCC3)cc2)CC1`, the inhibition in vivo at 15 mg/kg in assay [1] was -95.3%. In [4], this molecule came in with a Ki of 284 nM.
